Four compounds from ChEMBL document CHEMBL5678818, “Discovery of potent SOS1 inhibitors that block RAS activation via disruption of the RAS-SOS1 interaction” (Proc Natl Acad Sci U S A, 2019) can be followed below.

The target in test [1] is T1, Son of sevenless homolog 1 (Homo sapiens) (UniProt Q07889).
T1 sequence (whole entry): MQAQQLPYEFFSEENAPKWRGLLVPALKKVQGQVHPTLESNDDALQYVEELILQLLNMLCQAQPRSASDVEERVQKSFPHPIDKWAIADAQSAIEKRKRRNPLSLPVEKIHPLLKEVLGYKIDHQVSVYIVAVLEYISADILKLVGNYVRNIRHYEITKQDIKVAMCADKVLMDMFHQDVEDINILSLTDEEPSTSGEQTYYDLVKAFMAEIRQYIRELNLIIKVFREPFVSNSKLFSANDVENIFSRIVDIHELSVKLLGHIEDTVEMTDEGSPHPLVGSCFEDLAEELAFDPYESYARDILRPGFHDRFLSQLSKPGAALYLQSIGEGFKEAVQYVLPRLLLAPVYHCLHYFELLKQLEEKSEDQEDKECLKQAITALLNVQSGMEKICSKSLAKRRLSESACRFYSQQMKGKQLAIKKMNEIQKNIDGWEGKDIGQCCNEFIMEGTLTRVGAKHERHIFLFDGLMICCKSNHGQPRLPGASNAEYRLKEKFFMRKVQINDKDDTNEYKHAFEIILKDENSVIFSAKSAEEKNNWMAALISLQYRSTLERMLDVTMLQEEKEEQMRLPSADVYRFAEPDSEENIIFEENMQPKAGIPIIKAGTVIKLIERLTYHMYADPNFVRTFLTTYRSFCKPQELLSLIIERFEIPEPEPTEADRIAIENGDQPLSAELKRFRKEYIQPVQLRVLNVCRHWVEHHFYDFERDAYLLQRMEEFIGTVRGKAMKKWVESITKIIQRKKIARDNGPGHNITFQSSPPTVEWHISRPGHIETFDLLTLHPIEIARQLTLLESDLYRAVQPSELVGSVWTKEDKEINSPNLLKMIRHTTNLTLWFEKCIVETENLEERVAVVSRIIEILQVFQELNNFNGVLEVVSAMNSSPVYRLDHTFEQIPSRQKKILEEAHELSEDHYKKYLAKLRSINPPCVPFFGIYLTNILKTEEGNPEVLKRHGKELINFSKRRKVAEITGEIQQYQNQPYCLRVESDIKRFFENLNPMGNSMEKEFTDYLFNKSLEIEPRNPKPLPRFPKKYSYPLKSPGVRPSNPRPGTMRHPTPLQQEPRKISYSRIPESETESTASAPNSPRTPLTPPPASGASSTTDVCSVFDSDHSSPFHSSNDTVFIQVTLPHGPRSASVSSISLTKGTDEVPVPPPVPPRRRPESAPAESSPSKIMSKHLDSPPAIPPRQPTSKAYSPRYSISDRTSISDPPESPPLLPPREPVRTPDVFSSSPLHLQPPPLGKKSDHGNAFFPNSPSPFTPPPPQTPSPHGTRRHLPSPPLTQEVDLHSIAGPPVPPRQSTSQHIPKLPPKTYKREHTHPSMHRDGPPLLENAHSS
Put plainly: Stabilization of N-terminal His10-tagged wild-type recombinant human SOS1 catalytic domain (564 to 1049 residues) expressed in Escherichia coli assessed as change in melting temperature at 100 uM with heating from 25 to 85 degreeC by thermal shift assay.

The target in test [2] is GTPase KRas (Homo sapiens) (UniProt P01116). As to the kind of experiment: Stabilization of N-terminal His10-tagged wild-type recombinant human KRAS (1 to 169 residues) expressed in Escherichia coli assessed as change in melting temperature at 100 uM with heating from 25 to 85 degreeC by thermal shift assay.
In the next test the test system is MOLM-13. Put plainly: Antiproliferative activity against human MOLM-13 cells assessed as inhibition of cell viability incubated for 72 hrs by Cell Titer Glo assay. Particulars: MOLM-13, 72 h. The class given is functional, cell-based.
In test [3] the target is T2, Guanine nucleotide exchange factor DBS (Homo sapiens, UniProt O15068).
T2 sequence (O15068 whole entry): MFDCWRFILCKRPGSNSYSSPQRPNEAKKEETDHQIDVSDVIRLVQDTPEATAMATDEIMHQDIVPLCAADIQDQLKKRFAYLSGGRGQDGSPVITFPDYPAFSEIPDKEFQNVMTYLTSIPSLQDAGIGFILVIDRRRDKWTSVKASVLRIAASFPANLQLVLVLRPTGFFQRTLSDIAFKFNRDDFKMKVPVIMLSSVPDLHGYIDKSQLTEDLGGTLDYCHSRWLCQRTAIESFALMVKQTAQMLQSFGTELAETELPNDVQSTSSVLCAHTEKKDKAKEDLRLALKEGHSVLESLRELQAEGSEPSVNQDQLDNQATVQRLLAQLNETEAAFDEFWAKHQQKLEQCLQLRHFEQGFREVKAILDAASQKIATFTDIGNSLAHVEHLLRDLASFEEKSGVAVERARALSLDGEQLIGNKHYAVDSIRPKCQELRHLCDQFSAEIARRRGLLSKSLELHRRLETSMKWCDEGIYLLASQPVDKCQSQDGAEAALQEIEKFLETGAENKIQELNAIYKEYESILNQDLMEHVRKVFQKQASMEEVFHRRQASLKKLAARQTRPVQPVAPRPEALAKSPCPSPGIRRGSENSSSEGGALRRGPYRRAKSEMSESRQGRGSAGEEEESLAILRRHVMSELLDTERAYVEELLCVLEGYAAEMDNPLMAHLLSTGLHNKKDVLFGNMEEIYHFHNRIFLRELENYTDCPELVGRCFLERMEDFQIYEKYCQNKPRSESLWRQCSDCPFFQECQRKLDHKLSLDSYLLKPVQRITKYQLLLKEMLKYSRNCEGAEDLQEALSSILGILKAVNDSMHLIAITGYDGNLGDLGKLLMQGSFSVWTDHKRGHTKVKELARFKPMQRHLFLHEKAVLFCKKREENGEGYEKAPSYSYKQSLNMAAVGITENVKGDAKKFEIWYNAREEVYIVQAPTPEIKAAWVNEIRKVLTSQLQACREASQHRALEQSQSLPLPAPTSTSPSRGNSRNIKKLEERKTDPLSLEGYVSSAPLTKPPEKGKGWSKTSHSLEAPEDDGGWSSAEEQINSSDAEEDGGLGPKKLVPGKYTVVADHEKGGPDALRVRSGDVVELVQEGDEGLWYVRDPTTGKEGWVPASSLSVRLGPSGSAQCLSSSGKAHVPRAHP
Put plainly: Inhibition of human DBS assessed as reduction in CDC42 activation preincubated for 1 min with CDC42 followed by DBS addition measured after 20 mins in presence of EDA-GTP-DY-647P1 by HTRF analysis. For orientation: Time-resolved FRET reads energy transfer from a long-lived donor to a nearby acceptor.

Test [4] addresses Epidermal growth factor receptor (Homo sapiens, UniProt P00533). Put plainly: Inhibition of human EGFR using biotin-aminohexyl-AEEEEYFELVAKKK as substrate preincubated for 15 mins followed by substrate/ATP addition measured after 20 mins by FRET assay.
A further test deals with NCI-H358. As to the kind of experiment: Antiproliferative activity against human NCI-H358 cells assessed as inhibition of cell viability incubated for 72 hrs by Cell Titer Glo assay. The class given is functional, cell-based. To be noted: NCI-H358, 72 h. Put shortly:
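NCI-H358 cells (KRAS G12C mutant) were sourced from ATCC.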
On the technique in general: ATP-based viability assays read luminescence as a measure of living cells.

In test [5] the test system is GTPase KRas (Homo sapiens), P01116 [G12C]. As to the kind of experiment: Stabilization of N-terminal GST-tagged recombinant human KRAS G12C mutant (1 to 169 residues) expressed in Escherichia coli assessed as change in melting temperature at 100 uM with heating from 25 to 85 degreeC by thermal shift assay.
Test [6] deals with Son of sevenless homolog 2 (Homo sapiens, UniProt Q07890). As to the kind of experiment: Inhibition of N-terminal His10-tagged wild-type recombinant human SOS2 catalytic domain (564 to 1043 residues) expressed in Escherichia coli assessed as reduction in KRAS G12C mutant activation preincubated for 10 mins with KRAS followed by SOS2 addition measured after 30 mins in presence of EDA-GTP-DY-647P1 by HTRF analysis.

The subject of test [7] is K562. As to the kind of experiment: Antiproliferative activity against human K562 cells assessed as inhibition of cell viability incubated for 72 hrs by Cell Titer Glo assay. The test is classed as functional, cell-based. Particulars: K562, 72 h. The procedure, abridged:
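K-562 cells (wild-type KRAS, sourced from ATCC) were tested for antiproliferative response.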

Test [8] deals with GTPase KRas (Homo sapiens), P01116 [G12C]. As to the kind of experiment: Binding affinity to N-terminal GST-tagged recombinant human KRAS G12C mutant (1 to 169 residues) expressed in Escherichia coli at 200 uM by STD-NMR analysis.
Test [9] is filed under the species Homo sapiens. As to the kind of experiment: Stabilization of N-terminal His10-tagged recombinant human KRAS G12C/C118S mutant (1 to 169 residues) expressed in Escherichia coli/Series S C1 sensor chip-immobilized biotinylated N-terminal His10-tagged wild-type recombinant human SOS1 catalytic domain (564 to 1049 residues) expressed in Escherichia coli at 100 to 500 uM measured for 360 secs by SPR analysis. To be noted: dose 100-500 µM, time 360.0 sec. The procedure, abridged: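 SOS1cat is immobilized on the chip, and 250 nM KRASG12C_C118S is flowed over with or without test compound. Compound alone at 100, 250 and 500 µM is also injected to gauge unspecific binding to SOS1cat. Buffer injection serves as the blank.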
(In general: Surface plasmon resonance follows binding to a sensor surface in real time, without labels.)

Test [10] concerns SOS1-KRAS (Homo sapiens), Q07889+P01116 [G12C]. As to the kind of experiment: Binding affinity to N-terminal GST-tagged recombinant human KRAS G12C mutant (1 to 169 residues) expressed in Escherichia coli/N-terminal His10-tagged wild-type recombinant human SOS1 catalytic domain (564 to 1049 residues) expressed in Escherichia coli at 200 uM by STD-NMR analysis.
The species entered for test [11] is Homo sapiens. Put plainly: Stabilization of N-terminal His10-tagged 15N-labeled recombinant human KRAS G12C/C118S mutant (1 to 169 residues) expressed in Escherichia coli/N-terminal His10-tagged wild-type recombinant human SOS1 catalytic domain (564 to 1049 residues) expressed in Escherichia coli at 1 mM incubated for 30 mins by 2D-NMR analysis.
Test [12] has as its target T1, Son of sevenless homolog 1 (Homo sapiens). As to the kind of experiment: Binding affinity to N-terminal His10-tagged wild-type recombinant human SOS1 catalytic domain (564 to 1049 residues) expressed in Escherichia coli at 200 uM by STD-NMR analysis.
For test [13], the species on record is Homo sapiens. As to the kind of experiment: Stabilization of N-terminal His10-tagged recombinant human KRAS G12C/C118S mutant (1 to 169 residues) expressed in Escherichia coli/N-terminal His10-tagged wild-type recombinant human SOS1 catalytic domain (564 to 1049 residues) expressed in Escherichia coli by HTRF analysis. The procedure, abridged:
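HTRF equilibrium-binding read-out of KRASG12C_C118S with SOS1cat, detected by fluorescently labelled antibodies including a terbium donor. Signal normalized with DMSO control as 100% and no-SOS1cat wells as 0%. Data are mean ± SD, n = 4.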

The target of test [14] is T1, Son of sevenless homolog 1 (Homo sapiens). Put plainly: Inhibition of SOS1 in human Calu-1 cells assessed as pERK level incubated for 24 hrs by HTRF analysis relative to control. The class given is cell-based. More on the design: scale not given: the % may be the effect or the level left.
For a further test, the system named is KG-1. Put plainly: Antiproliferative activity against human KG-1 cells assessed as inhibition of cell viability incubated for 72 hrs by Cell Titer Glo assay. The test is classed as functional, cell-based.
Test [15] concerns Calu-1. As to the kind of experiment: Antiproliferative activity against human Calu-1 cells assessed as inhibition of cell viability incubated for 72 hrs by Cell Titer Glo assay. The class given is functional, cell-based. Particulars: Calu-1, 72 h.
For test [16], the system named is K562. Put plainly: Effect on total ERK level in human K562 cells incubated for 60 mins by HTRF analysis. The test is classed as functional, cell-based. Put shortly:
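K-562 cells (wild-type KRAS) were sourced from ATCC. Cells were incubated with compound for 60 min, and total ERK was quantified alongside pERK.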

The next test has as its system THP-1. Put plainly: Antiproliferative activity against human THP-1 cells assessed as inhibition of cell viability incubated for 72 hrs by Cell Titer Glo assay. The test is classed as functional, cell-based.
In test [17] the test system is Calu-1. Put plainly: Effect on total ERK level in human Calu-1 cells incubated for 24 hrs by HTRF analysis. The test is classed as functional, cell-based. Put shortly:
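Calu-1 cells carry two KRAS G12C alleles and were sourced from CLS. Total and pERK levels were both analyzed after compound treatment.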

By ΔTm is commonly meant the change in melting temperature against a reference sample. One may read the IC50 as the midpoint of a concentration-inhibition curve.

Activity calls are given as the source filed them. The calls are words filed in the database; no cut-off is given here.

Regarding `CNCc1ccccc1-c1csc([C@H](C)Nc2nc(C)nc3cc(OC)c(OC)cc23)c1` [BAY-294], the ΔTm in test [1] was 0.28 °C; in test [2], -0.05 °C; in test [5] it was -0.6 °C. The IC50 in the test on MOLM-13 was 7.57 µM; in test [3] it was more than 20 µM; in test [4], more than 20 µM; in the test with NCI-H358 it was 3.39 µM; in test [6], more than 20 µM; with K562 [7], 7.5 µM.

In the case of `NCc1nn(-c2ccccc2)c2c1CCC2`, the outcome in [8] and in [12] was inactive. In addition, the result (in the test filed under Homo sapiens [9]; in [10]; in the test listed under Homo sapiens [11]; in the test listed under Homo sapiens [13]) was Active.

Turning to `C=CC(=O)N1CC(N2CCN(C(=O)CNc3cc(C4(C)CC4)c(Cl)cc3O)CC2)C1`, in [14], the Activity turned out to be 50%.

With `CNCc1ccccc1-c1csc(C(C)Nc2nc(C)nc3cc(OC)c(OC)cc23)c1` (centres undefined), the result in the test with KG-1 and with THP-1 was Active. In addition, the values for the ΔTm in [1], in test [2] and in test [5] were 2.96 °C, -0.67 °C and -0.57 °C, respectively. In addition, the IC50 is 2.05 µM with Calu-1 [15]; more than 20 µM in test [3]; more than 20 µM in test [4]; 2.66 µM with NCI-H358; more than 20 µM in [6]; 1.1 µM with K562 [7]. Besides, the result in the test with K562 [16] and in the test with Calu-1 [17] was inactive.
